Assay results published in ChEMBL document CHEMBL1147176, “Synthesis of S-dialkylarsino-3-mercapto-1,2-propanediols and evaluation of their anticancer activity” (2007).

Columns and labels:
Assay type in all cases: functional
RPMI-8226 = experiment: Anticancer activity against human RPMI8226 cells assessed as growth inhibition; settings: read-out: Log LC50 (the source's name) (converted)
In short: (§1)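 NCI in vitro disease-oriented human tumor cell screen, about 60 lines. Growth inhibition read as pGI50, the -log of the molar concentration inhibiting 50% net cell growth. A mean graph midpoint is the arithmetic mean over all tested lines. Where the effect was not reached within the concentration interval, the highest tested concentration was used.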

CCRF-CEM = experiment: Anticancer activity against human CCRF-CEM cells assessed as growth inhibition; in short: as §1
SF-539 = experiment: Anticancer activity against human SF539 cells assessed as growth inhibition; in short: as §1
SK-MEL-28 = experiment: Anticancer activity against human SK-MEL-28 cells assessed as growth inhibition; in short: as §1
A498 = experiment: Anticancer activity against human A498 cells assessed as growth inhibition; in short: as §1
SK-OV-3 = experiment: Anticancer activity against human SK-OV3 cells assessed as growth inhibition; in short: as §1
U-251 = experiment: Anticancer activity against human U251 cells assessed as growth inhibition
In short: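 The value is GI50, the molar concentration causing 50% inhibition of net cell growth, reported as pGI50 (−log molar).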

Malme-3M = experiment: Anticancer activity against human MALME3M cells assessed as growth inhibition; in short: as §1
HOP-62 = experiment: Anticancer activity against human HOP62 cells assessed as growth inhibition; in short: as §1
SNB-19 = experiment: Anticancer activity against human SNB19 cells assessed as growth inhibition; in short: as §1
HL-60 = experiment: Anticancer activity against human HL60(TB) cells assessed as growth inhibition; in short: as §1
NCI-H460 = experiment: Anticancer activity against human NCI-H460 cells assessed as growth inhibition; in short: as §1
786-0 = experiment: Anticancer activity against human 786-0 cells assessed as growth inhibition; settings: read-out: Log LC50 (the source's name) (converted); in short: as §1
MDA-MB-435 = experiment: Anticancer activity against human MDA-MB435 cells assessed as growth inhibition; in short: as §1
ACHN = experiment: Anticancer activity against human ACHN cells assessed as growth inhibition; in short: as §1
[1] = Anticancer activity against human HS 578T cells assessed as growth inhibition; in short: as §1
MOLT-4 = experiment: Anticancer activity against human MOLT4 cells assessed as growth inhibition; in short: as §1
K562 = experiment: Anticancer activity against human K562 cells assessed as growth inhibition; in short: as §1
NCI-H522 = experiment: Anticancer activity against human NCI-H522 cells assessed as growth inhibition; in short: as §1
T47D = experiment: Anticancer activity against human T47D cells assessed as growth inhibition; in short: as §1
MCF7 = experiment: Anticancer activity against human MCF7 cells assessed as growth inhibition; in short: as §1
SN12C = experiment: Anticancer activity against human SN12C cells assessed as growth inhibition; in short: as §1
NCI-H322M = experiment: Anticancer activity against human NCI-H322M cells assessed as growth inhibition; in short: as §1
EKVX = experiment: Anticancer activity against human EKVX cells assessed as growth inhibition; in short: as §1
A549 = experiment: Anticancer activity against human A549/ATCC cells assessed as growth inhibition; in short: as §1
HCT-15 = experiment: Anticancer activity against human HCT15 cells assessed as growth inhibition; in short: as §1
NCI/ADR-RES = experiment: Anticancer activity against human NCI/ADR-RES cells assessed as growth inhibition; in short: as §1
[2] = read-out: Log LC50 (the source's name) (converted)

For `C[As](C)SCC(COC(=O)C(Cl)c1ccccc1)OC(=O)C(Cl)c1ccccc1` (stereo unspecified), the CC50 (RPMI-8226) was > 100 µM, the GI50 (CCRF-CEM) was 0.302 µM and the CC50 (CCRF-CEM; [2]) was 32.4 µM. The GI50 (SF-539) was 3.63 µM, the CC50 (SF-539; [2]) was > 100 µM and the GI50 (SK-MEL-28) was 0.603 µM. For the same molecule, the GI50 (A498) was 5.5 µM, the CC50 (A498; [2]) was 57.5 µM and the GI50 (SK-OV-3) was 0.646 µM. The CC50 (SK-OV-3; [2]) was > 100 µM, the GI50 (U-251) was 6.31 µM and the CC50 (U-251; [2]) was > 100 µM. For the same molecule, the GI50 (Malme-3M) was 0.0398 µM, the CC50 (Malme-3M; [2]) was 3.39 µM and the GI50 (HOP-62) was 4.37 µM. It also gave a CC50 (HOP-62; [2]) of 40.7 µM, a GI50 (SNB-19) of 11.5 µM and a CC50 (SNB-19; [2]) of 85.1 µM. The GI50 (HL-60) was 0.162 µM, the CC50 (HL-60; [2]) was 8.51 µM and the GI50 (NCI-H460) was 5.75 µM. For the same molecule, the CC50 (NCI-H460; [2]) was 79.4 µM, the CC50 (786-0) was 25.1 µM and the GI50 (MDA-MB-435) was 0.209 µM. The CC50 (MDA-MB-435; [2]) was 28.8 µM, the GI50 (ACHN) was 0.759 µM and the CC50 (ACHN; [2]) was 38.9 µM. The GI50 [1] was 6.17 µM, the CC50 [1, 2] was > 100 µM and the GI50 (MOLT-4) was 0.347 µM. For the same molecule, the CC50 (MOLT-4; [2]) was > 100 µM, the GI50 (K562) was 0.0372 µM and the CC50 (K562; [2]) was 5.37 µM. For the same molecule, the GI50 (NCI-H522) was 0.457 µM, the CC50 (NCI-H522; [2]) was > 100 µM and the GI50 (T47D) was 5.89 µM. The CC50 (T47D; [2]) was 60.3 µM, the GI50 (MCF7) was 0.372 µM and the CC50 (MCF7; [2]) was 67.6 µM. It also gave a GI50 (SN12C) of 2.45 µM, a CC50 (SN12C; [2]) of 67.6 µM and a GI50 (NCI-H322M) of 1.66 µM. The CC50 (NCI-H322M; [2]) was 32.4 µM, the GI50 (EKVX) was 10.5 µM and the CC50 (EKVX; [2]) was > 100 µM. The GI50 (A549) was 3.72 µM, the CC50 (A549; [2]) was > 100 µM and the GI50 (HCT-15) was 0.38 µM. The CC50 (HCT-15; [2]) was > 100 µM, the GI50 (NCI/ADR-RES) was 2.04 µM and the CC50 (NCI/ADR-RES; [2]) was 32.4 µM.
